The subject of data set [1] is patients with advanced solid malignancies. The experiment in a line: Phase I 3 + 3 dose escalation: MTD and dose-limiting toxicities. The format is in vivo, human. To be noted: for Pemetrexed dose at MTD: q3w; for MTD of sunitinib: with pemetrexed 500 mg/m^2 q3w. The method in brief:
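Open-label multicentre 3 + 3 escalation. […] A DLT was a grade 3/4 drug-related toxicity in cycle 1 (NCI CTCAE v3.0). MTD was the highest dose with 0/3 or ≤1/6 DLTs.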

Data set [2] has as its system NSCLC NCI-H460 xenograft models. The note with it: cited from earlier work.
Data set [3] concerns patients with advanced solid malignancies. The experiment in a line: Dose delays, dose reductions and relative dose intensity. To be noted: for Cycles with dose reductions: Schedule 2/1. The format is in vivo, human. In short, it runs like this:
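Grade 3/4 toxicity attributed to either drug allowed intra-patient dose reduction at the investigator's discretion, up to 2 reductions per drug. […] Relative dose intensity was actual/intended dose intensity. Results were summarised descriptively per cycle and per patient.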

A further data set deals with NSCLC. The note with it: single-agent sunitinib on Schedule 4/2; cited from earlier work.
For data set [4], the system named is patients with advanced solid malignancies. Kind of data set: Safety: adverse events. The data set is classed as in vivo, human.
The test system of data set [5] is VEGFR and PDGFR phosphorylation. To be noted: cited from earlier work.
The mark [6] stands for this setting: NSCLC expansion cohort (n = 15).

As for `Nc1nc2[nH]cc(CCc3ccc(C(=O)N[C@@H](CCC(=O)O)C(=O)O)cc3)c2c(=O)[nH]1` [pemetrexed], in data set [1] (with sunitinib 37.5 mg/day CDD schedule), the “Pemetrexed dose at MTD” value was found to be 500 mg/m^2. In addition, the “Pemetrexed dose at MTD” value in data set [1] (with sunitinib 50 mg/day Schedule 2/1) is 500 mg/m^2. In addition, the “Effect on antitumor activity of sunitinib” value in data set [2] is “enhanced its antitumor activity”. Also, in data set [3] (CDD schedule MTD), the “Patients with a pemetrexed dose delay” value is reported as 12 patients and the “Patients with a pemetrexed dose reduction to 400 mg/m^2” value came out at 6 patients. For the same compound, in data set [3] (NSCLC expansion cohort), the “Cycles with pemetrexed dose reduction” value amounted to 6 cycles and the “Patients with at least one pemetrexed dose reduction to 400 mg/m^2” value was 3 patients. In addition, the “Cycles with dose reductions” value in data set [3] was 3 cycles. The “Cycles with pemetrexed dose reduction” value in data set [3] (original CDD schedule MTD) came to 13 cycles.
Consider `CCN(CC)CCNC(=O)c1c(C)[nH]c(/C=C2\C(=O)Nc3ccc(F)cc32)c1C` [sunitinib], for which the results for the MTD of sunitinib in data set [1] (CDD schedule) and in data set [1] (Schedule 2/1) were 37.5 mg/day and 50 mg/day, respectively. Also, in the data set on NSCLC, the ORR was 11.1%. The “Serious AEs considered related to sunitinib treatment” value in data set [4] (CDD schedule at the MTD, one event of each in separate patients) was “febrile neutropenia (DLT), pancreatitis, pain, gastroenteritis, and muscular weakness”; in data set [4] (Schedule 2/1, all n = 1), “febrile neutropenia (DLT), tumor perforation, and pyrexia”. In data set [5], the “Target plasma concentrations required to inhibit VEGFR and PDGFR phosphorylation” value is 50 to 100 ng/mL. Further, in data set [2], the Tumor growth result is reported as “decreased tumor growth”. The “Patients with a sunitinib dose reduction to 25 mg” value in data set [3] (CDD schedule MTD) stood at 12 patients. Further, the “Patients with at least one sunitinib dose delay” value in data set [3] (CDD schedule MTD) came to 12 patients. Further, the “Patients who discontinued sunitinib due to AEs” value in data set [3] (CDD schedule MTD, abdominal pain, seizure, thrombocytopenia) is recorded as “Three”. The “Cycles with sunitinib dose reductions” value in data set [3] (setting [6]) came out at 22 cycles; in data set [3] (original CDD schedule MTD cohort (n = 7)) it was 23 cycles. Moreover, the “Patients with at least one sunitinib dose reduction to 25 mg” value in data set [3] (setting [6]) was 7 patients. For the same compound, in data set [3], the “Cycles with dose reductions” value was 6 cycles.

The values above are taken from article PMC3286593 (Cancer Chemotherapy and Pharmacology, 2011).
